Laboratory results: ChEMBL document CHEMBL3272219, “Chemistry and antibacterial activity of nitrobenzofurans” (J Med Chem, 1976)
In brackets after ≈: the same amount, converted by molar mass. Activity calls are given as the source filed them. No cut-off for these calls is given here.

Assays:
[1] = tested on: Escherichia coli; experiment: Antibacterial activity against Escherichia coli B cultured in Jensen's minimal media assessed as growth inhibition by turbidimetric analysis; format: functional, organism-based
Procedure, shortened: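 E. coli B, grown overnight in Jensen's minimal medium, was subcultured at 37° with shaking to 70% T. 1 ml of culture was added to 8 ml Jensen's broth (pH 7) plus 1 ml compound in 10% Me2SO. Five concentrations (dilution series 1–0.1) and a 1% Me2SO control were run. Turbidity was monitored with agitation. Log A vs time gave % inhibition, and IC50 came from log concentration–probability plots.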

[2] = Ratio of antibacterial activity against Escherichia coli B cultured in Jensen's minimal media to antibacterial activity against Escherichia coli Br cultured in Penassay broth; format: functional
[3] = Stability of the compound in aqueous solution; format: physicochemical; details: buffer
Procedure, shortened: (§1)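 Solvolysis was run at 37 ± 0.5° in Jensen's minimal medium at pH 7.0 with 5% Me2SO final, starting from 0.7–2.0 × 10^-4 M compound. Absorbance was followed at a preselected wavelength. Benzofuran concentration was calculated every half hour from substrate and product extinction coefficients. Data were fitted to a first-order rate law, with a 95% confidence range on the rate constant.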

[4] = Half life of the compound in 5% Me2SO-Jensen's minimal media at 0.7 to 2 X 10^-4 M at pH 7 by spectrophotometric analysis; format: physicochemical; procedure, shortened: as §1
[5] = tested on: Escherichia coli; experiment: Antibacterial activity against Escherichia coli B cultured in Jensen's minimal media assessed as growth inhibition by turbidimetric analysis in presence of vitamin-free casamino acids and tryptophan; format: functional, organism-based
Procedure, shortened: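 Same minimal-medium turbidity assay with E. coli B: a 70% T culture was mixed with compound in Me2SO in Jensen's broth (pH 7) and read with agitation. Vitamin-free casamino acids (1.2 g/l) and tryptophan (200 mg/l) were added to the minimal broth.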

[6] = tested on: Escherichia coli; experiment: Antibacterial activity against Escherichia coli B cultured in Jensen's minimal media assessed as growth inhibition at < 2 X 10^-5 M by turbidimetric analysis; format: functional, organism-based
[7] = tested on: Escherichia coli; experiment: Antibacterial activity against Escherichia coli Br after 6 hrs by turbidimetric analysis; format: functional
Procedure, shortened: (§2)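 Overnight Penassay broth culture adjusted to 60% transmittance, diluted 10 ml into 900 ml broth; 4.5 ml inoculum added to 0.5 ml compound in 10% Me2SO. Nine-step dilution series (1 to 0.031), four replicates each, with positive and negative controls. Incubation at 37°, stationary except P. aeruginosa. Turbidity read at 660 nm after 6 hr. MIC taken as the lowest concentration giving >90% T.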

[8] = tested on: Escherichia coli; experiment: Antibacterial activity against nitrofuran reductase-deficient Escherichia coli Br 207 after 6 hrs by turbidimetric analysis; format: functional; details: Br 207, 6 h; procedure, shortened: as §2
[9] = tested on: Pseudomonas aeruginosa; experiment: Antibacterial activity against Pseudomonas aeruginosa after 6 hrs by turbidimetric analysis; format: functional; procedure, shortened: as §2
[10] = tested on: Klebsiella pneumoniae; experiment: Antibacterial activity against Klebsiella pneumoniae after 6 hrs by turbidimetric analysis; format: functional; procedure, shortened: as §2
[11] = tested on: Enterococcus faecalis; experiment: Antibacterial activity against Streptococcus faecalis after 6 hrs by turbidimetric analysis; format: functional; procedure, shortened: as §2
[12] = tested on: Staphylococcus aureus; experiment: Antibacterial activity against Staphylococcus aureus after 6 hrs by turbidimetric analysis; format: functional; procedure, shortened: as §2
[13] = tested on: Providencia rettgeri; experiment: Antibacterial activity against Proteus rettgeri after 6 hrs by turbidimetric analysis; format: functional; procedure, shortened: as §2
[14] = tested on: Proteus mirabilis; experiment: Antibacterial activity against Proteus mirabilis after 6 hrs by turbidimetric analysis; format: functional; procedure, shortened: as §2
[15] = tested on: Escherichia coli; experiment: Antibacterial activity against Escherichia coli B after 6 hrs by turbidimetric analysis; format: functional; procedure, shortened: as §2
[16] = tested on: Escherichia coli; experiment: Antibacterial activity against Escherichia coli Br cultured in Penassay broth assessed as effect on lag time after 9 hrs by turbidimetric analysis; format: functional, organism-based
Procedure, shortened: (§3)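 Cultures in Penassay broth at 37° with compound added from 10% Me2SO and monitored at 660 nm every 20 min for 9 hr after inoculation. For each concentration, the log A660 vs time plot was extrapolated to A = 0.05. Time from inoculation to that point was taken as the lag time, which was then plotted against concentration.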

[17] = Half life of the compound in 20% Me2SO-Jensen's minimal media at 0.7 to 2 X 10^-4 M at pH 6 by spectrophotometric analysis; format: physicochemical
[18] = Half life of the compound in 40% Me2SO-Jensen's minimal media at 0.7 to 2 X 10^-4 M at pH 6 by spectrophotometric analysis; format: physicochemical
[19] = Half life of the compound in 5% Me2SO-Jensen's minimal media at 0.7 to 2 X 10^-4 M at pH 6 by spectrophotometric analysis; format: physicochemical
[20] = tested on: Escherichia coli; experiment: Antibacterial activity against Escherichia coli Br cultured in Penassay broth assessed as time required for growth suppression at 4.4 X 10^-5 M compound added in late log phase of growth by turbidimetric analysis; format: functional
[21] = Half life of the compound in 10% Me2SO-Jensen's minimal media at 0.7 to 2 X 10^-4 M at pH 6 by spectrophotometric analysis; format: physicochemical
[22] = tested on: Klebsiella pneumoniae; experiment: Antibacterial activity against Klebsiella pneumoniae cultured in Penassay broth assessed as effect on lag time after 9 hrs by turbidimetric analysis; format: functional, organism-based; procedure, shortened: as §3
[23] = tested on: Escherichia coli; experiment: Antibacterial activity against Escherichia coli Br cultured in Penassay broth assessed as time required for growth suppression at 4.4 X 10^-5 M compound added in early log phase of growth by turbidimetric analysis; format: functional
[24] = tested on: Staphylococcus aureus; experiment: Antibacterial activity against Staphylococcus aureus cultured in Penassay broth assessed as effect on lag time after 9 hrs by turbidimetric analysis; format: functional, organism-based; procedure, shortened: as §3
[25] = tested on: Escherichia coli; experiment: Antibacterial activity against Escherichia coli Br assessed as decrease in viability at 7.7 X 10^-5 M after 2 hrs; format: functional, organism-based

Cc1oc2c([N+](=O)[O-])cccc2c1Br
growth inhibition (GI) [1]: inactive

Cc1oc2c(Br)cccc2c1[N+](=O)[O-]
Ratio [2]: >10
Stability [3]: Unstable

Cc1cc2cccc(Br)c2o1
growth inhibition (GI) [1]: inactive

Cc1oc2c([N+](=O)[O-])cccc2c1C(N)=O
growth inhibition (GI) [1]: inactive

Cc1oc2c(C(N)=O)cccc2c1[N+](=O)[O-]
half-life [4]: 1.91 h
Ratio [2]: >10
Stability [3]: Unstable

Cc1cc2cccc([N+](=O)[O-])c2o1
growth inhibition (GI) [1]: inactive

Cc1oc2c([N+](=O)[O-])cccc2c1C(=O)O
growth inhibition (GI) [1]: inactive

Cc1cc2cccc(N)c2o1
growth inhibition (GI) [1]: inactive

Cc1oc2ccccc2c1[N+](=O)[O-]
half-life [4]: 3.34 h
Ratio [2]: >10
Stability [3]: Unstable

Cc1oc2c([N+](=O)[O-])cccc2c1C#N
growth inhibition (GI) [1]: inactive

Cc1oc2c(NC(=O)C(F)(F)F)cccc2c1[N+](=O)[O-]
growth inhibition (GI) [5]: inactive
half-life [4]: 2.88 h
Stability [3]: Unstable
growth inhibition (GI) [6]: inactive

Cc1oc2ccc([N+](=O)[O-])cc2c1[N+](=O)[O-]
half-life [4]: 0.89 h
Ratio [2]: >10
Stability [3]: Unstable

NC(=O)N/N=C/c1ccc([N+](=O)[O-])o1 [NITROFURAZONE]
MIC [7]: 5 µg/mL (≈ 25.2 µM)
MIC [8]: 18.7 µg/mL (≈ 94.4 µM)
MIC [9]: > 100 µg/mL
MIC [10]: 10 µg/mL (≈ 50.5 µM)
MIC [11]: 50 µg/mL (≈ 252 µM)
MIC [12]: 5 µg/mL (≈ 25.2 µM)
MIC [13]: > 100 µg/mL
MIC [14]: 50 µg/mL (≈ 252 µM)
MIC [15]: 5 µg/mL (≈ 25.2 µM)
Activity [16]: inactive

Cc1oc2c(C(F)(F)F)cccc2c1[N+](=O)[O-]
half-life [4]: 1.48 h
Ratio [2]: >10
Stability [3]: Unstable

Cc1oc2c([N+](=O)[O-])cccc2c1[N+](=O)[O-]
half-life [17]: 1.78 h
MIC [7]: 1.87 µg/mL (≈ 8.42 µM)
MIC [8]: 1.87 µg/mL (≈ 8.42 µM)
MIC [9]: > 10 µg/mL
half-life [4]: 1.37 h
Ratio [2]: >10
half-life [18]: 1.51 h
MIC [10]: 5 µg/mL (≈ 22.5 µM)
half-life [19]: 2.1 h
Time [20]: 3 h
half-life [21]: 1.95 h
Activity [22]: Active
MIC [11]: 3.75 µg/mL (≈ 16.9 µM)
Time [23]: 6 h
Stability [3]: Unstable
MIC [12]: 2.5 µg/mL (≈ 11.3 µM)
Activity [24]: Active
MIC [13]: 7.5 µg/mL (≈ 33.8 µM)
MIC [14]: 6.25 µg/mL (≈ 28.1 µM)
Activity [25]: inactive
MIC [15]: 1.87 µg/mL (≈ 8.42 µM)
Activity [16]: Active
